Data taken from ChEMBL document CHEMBL3045304, “Sesquiterpene lactones with potential use as natural herbicide models. 2. guaianolides” (2000).
Activity calls are given as the source filed them. The calls are words filed in the database; no cut-off is given here.

Legend:
[1] = system: Triticum aestivum; assay: Inhibition of root length of Triticum aestivum cv. Cortex (wheat) at 0.1 mM or 1 mM after 5 days relative to untreated control; type: functional
How it was run: (§1)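 Wheat: 10 seeds per dish on filter paper with 5 mL test solution, 5 days in the dark at 25 °C, 10 replicates per concentration. Stock test solutions were 10^-3 or 10^-4 M in 10 mM MES, with lower levels made by dilution, all at pH 6.0. Parallel controls were run. Output is % difference from control.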

[2] = system: Solanum lycopersicum; assay: Inhibition of root length of Solanum lycopersicum cv. Tres Cantos (tomato) at 0.1 mM or 1 mM after 5 days relative to untreated control; type: functional
How it was run: (§2)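 Lettuce and tomato seeds, 25 per dish on filter paper, received 5 mL test solution. Incubation was 5 days in the dark at 25 °C, with four replicates per concentration. Solutions were made at 10^-3 or 10^-4 M in 10 mM MES, diluted serially, and adjusted to pH 6.0. Parallel controls were run. Results are % difference from control.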

[3] = system: Solanum lycopersicum; assay: Stimulation of germination of Solanum lycopersicum cv. Tres Cantos (tomato) at 0.1 mM or 1 mM after 5 days relative to untreated control; type: functional; how it was run: as §2
[4] = system: Lepidium sativum; assay: Inhibition of root length of Lepidium sativum at 0.1 mM or 1 mM after 4 days relative to untreated control
[5] = system: Lactuca sativa; assay: Stimulation of root length of Lactuca sativa cv. Roman (lettuce) at 0.1 mM or 1 mM after 5 days relative to untreated control; type: functional; how it was run: as §2
[6] = system: Lactuca sativa; assay: Stimulation of germination of Lactuca sativa cv. Roman (lettuce) at 0.1 mM or 1 mM after 5 days relative to untreated control; type: functional; how it was run: as §2
[7] = system: Lactuca sativa; assay: Inhibition of hypocotyl length of Lactuca sativa cv. Roman (lettuce) at 0.1 mM or 1 mM after 5 days relative to untreated control; type: functional; how it was run: as §2
[8] = system: Lepidium sativum; assay: Inhibition of germination of Lepidium sativum at 0.1 mM or 1 mM after 5 days relative to untreated control; type: functional
[9] = system: Solanum lycopersicum; assay: Inhibition of hypocotyl length of Solanum lycopersicum cv. Tres Cantos (tomato) at 0.1 mM or 1 mM after 5 days relative to untreated control; type: functional; how it was run: as §2
[10] = system: Triticum aestivum; assay: Inhibition of hypocotyl length of Triticum aestivum cv. Cortex (wheat) at 0.1 mM or 1 mM after 5 days relative to untreated control; type: functional; how it was run: as §1
[11] = system: Triticum aestivum; assay: Stimulation of hypocotyl length of Triticum aestivum cv. Cortex (wheat) at 0.1 mM or 1 mM after 5 days relative to untreated control; type: functional; how it was run: as §1
[12] = system: Triticum aestivum; assay: Stimulation of root length of Triticum aestivum cv. Cortex (wheat) at 0.1 mM or 1 mM after 5 days relative to untreated control; type: functional; how it was run: as §1
[13] = system: Lepidium sativum; assay: Inhibition of germination of Lepidium sativum at 0.1 mM or 1 mM after 4 days relative to untreated control; design: scale not given: the % may be the effect or the level left
[14] = system: Lepidium sativum; assay: Inhibition of hypocotyl length of Lepidium sativum at 0.1 mM or 1 mM after 4 days relative to untreated control
[15] = system: Lepidium sativum; assay: Stimulation of hypocotyl length of Lepidium sativum at 0.1 mM or 1 mM after 5 days relative to untreated control; type: functional
[16] = system: Triticum aestivum; assay: Stimulation of germination of Triticum aestivum cv. Cortex (wheat) at 0.1 mM or 1 mM after 5 days relative to untreated control; type: functional; how it was run: as §1
[17] = system: Lactuca sativa; assay: Inhibition of germination of Lactuca sativa cv. Roman (lettuce) at 0.1 mM or 1 mM after 5 days relative to untreated control; type: functional; how it was run: as §2
[18] = system: Solanum lycopersicum; assay: Stimulation of root length of Solanum lycopersicum cv. Tres Cantos (tomato) at 0.1 mM or 1 mM after 5 days relative to untreated control; type: functional; how it was run: as §2
[19] = system: Lactuca sativa; assay: Stimulation of hypocotyl length of Lactuca sativa cv. Roman (lettuce) at 0.1 mM or 1 mM after 5 days relative to untreated control; type: functional; how it was run: as §2
[20] = system: Solanum lycopersicum; assay: Stimulation of hypocotyl length of Solanum lycopersicum cv. Tres Cantos (tomato) at 0.1 mM or 1 mM after 5 days relative to untreated control; type: functional; how it was run: as §2
[21] = system: Lactuca sativa; assay: Inhibition of root length of Lactuca sativa cv. Roman (lettuce) at 0.1 mM or 1 mM after 5 days relative to untreated control; type: functional; how it was run: as §2
[22] = system: Lepidium sativum; assay: Stimulation of root length of Lepidium sativum at 0.1 mM or 1 mM after 5 days relative to untreated control; type: functional
[23] = system: Triticum aestivum; assay: Inhibition of germination of Triticum aestivum cv. Cortex (wheat) at 0.1 mM or 1 mM after 5 days relative to untreated control; type: functional; how it was run: as §1
[24] = system: Solanum lycopersicum; assay: Inhibition of germination of Solanum lycopersicum cv. Tres Cantos (tomato) at 0.1 mM or 1 mM after 5 days relative to untreated control; type: functional; how it was run: as §2
[25] = system: Lepidium sativum; assay: Inhibition of germination of Lepidium sativum at 0.1 mM or 1 mM after 4 days relative to untreated control
[26] = system: Allium cepa; assay: Inhibition of hypocotyl length of Allium cepa cv. Valenciana (onion) at 0.1 mM or 1 mM after 7 days relative to untreated control
[27] = system: Allium cepa; assay: Stimulation of root length of Allium cepa cv. Valenciana (onion) at 0.1 mM or 1 mM after 7 days relative to untreated control
[28] = system: Allium cepa; assay: Inhibition of germination of Allium cepa cv. Valenciana (onion) at 0.1 mM or 1 mM after 5 days relative to untreated control; type: functional
[29] = system: Allium cepa; assay: Stimulation of germination of Allium cepa cv. Valenciana (onion) at 0.1 mM or 1 mM after 5 days relative to untreated control; type: functional
[30] = system: Allium cepa; assay: Stimulation of hypocotyl length of Allium cepa cv. Valenciana (onion) at 0.1 mM or 1 mM after 7 days relative to untreated control
[31] = system: Allium cepa; assay: Inhibition of root length of Allium cepa cv. Valenciana (onion) at 0.1 mM or 1 mM after 5 days relative to untreated control; type: functional
[32] = system: Allium cepa; assay: Stimulation of germination of Allium cepa cv. Valenciana (onion) at 0.1 mM or 1 mM after 7 days relative to untreated control

Structure (SMILES)	inhibition [2]	Activity [3]	inhibition (INH) [4]	Activity [5]	Activity [6]	inhibition (INH) [7]	inhibition [9]	Activity [11]	Activity [12]	Activity [15]	Activity [16]	Activity [18]	Activity [19]	Activity [20]	Activity [22]	inhibition [24]	inhibition [26]	Activity [27]	inhibition [28]	Activity [30]	further results
C=C1CC[C@H]2C(=C)CC[C@H]3C(=C)C(=O)O[C@@H]3[C@@H]12 [DEHYDROCOSTUSLACTONE]	inactive	inactive	>40%	inactive	20%	<20%	inactive	20%	>40%	>40%	>40%	inactive	<20%	inactive	>40%	inactive					inhibition (INH) [1]: >40%; inhibition (INH) [8]: 20%; inhibition (INH) [10]: 20%; Activity [13]: 20%; inhibition (INH) [14]: >40%; inhibition (INH) [17]: 20%; inhibition [21]: inactive; inhibition (INH) [23]: >40%
C=C1CC[C@H]2[C@H](CO)C(=O)O[C@@H]2[C@@]2(O)C(=C)[C@H](O)C[C@@H]12	inactive	inactive	>40%	20%	20%	>40%	inactive	inactive	inactive	20%	<20%	inactive	>40%	inactive	>40%	inactive	inactive	inactive	inactive	inactive	inhibition [1]: inactive; Activity [25]: inactive; inhibition [25]: inactive; inhibition [10]: inactive; inhibition (INH) [14]: 20%; inhibition (INH) [17]: 20%; Activity [29]: inactive; inhibition (INH) [21]: 20%; inhibition (INH) [23]: <20%; inhibition [31]: inactive
CC(=O)O[C@H]1CC(C)=C2C(=O)C=C(C)[C@@H]2[C@H]2OC(=O)[C@H](C)[C@H]21 [8ALPHA-ACETOXYACHILLIN]	inactive	inactive		<20%	inactive	<20%		<20%	inactive	inactive	20%	inactive	<20%	<20%	inactive	inactive	inactive	inactive	inactive	inactive	inhibition [1]: inactive; Activity [25]: inactive; inhibition [25]: inactive; inhibition [4]: inactive; Activity [32]: inactive; inhibition (INH) [9]: <20%; inhibition (INH) [10]: <20%; inhibition [14]: inactive; inhibition [17]: inactive; inhibition (INH) [21]: <20%; inhibition (INH) [23]: 20%; inhibition [31]: inactive
C=C1C(=O)O[C@H]2[C@H]1CCC(=C)[C@]1(O)C[C@@H](O)C(=C)[C@]21O	inactive	<20%	<20%	<20%	inactive	20%	inactive	<20%	<20%	inactive	inactive	inactive	20%	inactive	<20%		inactive	inactive	inactive	inactive	inhibition (INH) [1]: <20%; Activity [25]: inactive; inhibition [25]: inactive; Activity [32]: inactive; inhibition (INH) [10]: <20%; inhibition [14]: inactive; inhibition [17]: inactive; inhibition (INH) [21]: <20%; inhibition [23]: inactive; inhibition [31]: inactive; inhibition (INH) [24]: <20%
C=C1CC[C@H]2[C@H](C)C(=O)O[C@@H]2[C@@]2(O)C(=C)[C@H](O)C[C@@]12O	inactive	inactive	<20%	>40%	20%	>40%	inactive	inactive	inactive	<20%	inactive	inactive	>40%	inactive	<20%	inactive	inactive	inactive	inactive	inactive	inhibition [1]: inactive; Activity [25]: inactive; inhibition [25]: inactive; inhibition [10]: inactive; inhibition (INH) [14]: <20%; inhibition (INH) [17]: 20%; Activity [29]: inactive; inhibition (INH) [21]: >40%; inhibition [23]: inactive; inhibition [31]: inactive
C=C1C(=O)O[C@H]2[C@H]1CCC(=C)[C@]13C[C@@H](O)C(=C)[C@]21OC(C)(C)O3	inactive	inactive	>40%	20%	<20%		inactive	<20%	<20%	>40%	inactive	inactive	inactive	inactive	>40%	inactive	inactive	inactive	inactive	inactive	inhibition (INH) [1]: <20%; inhibition [7]: inactive; inhibition (INH) [8]: 20%; inhibition (INH) [10]: <20%; Activity [13]: 20%; inhibition (INH) [14]: >40%; inhibition (INH) [17]: <20%; Activity [29]: inactive; inhibition (INH) [21]: 20%; inhibition [23]: inactive; inhibition [31]: inactive
